Series [1] can be described thus: Cytotoxicity against human NNC2 cells assessed as decrease in GAPDH RNA level at 10 uM after 3 days by RT-PCR. The note with it: for cytotoxicity at 72 h, 10 µM: NNC2 cells, read-out: INH; for inhibition (INH): nnc2, 72 h, 10 µM. In kind it is cell-based.
For series [2], the system named is Hepatitis C virus. Nature of the series: Antiviral activity against HCV in human NNC2 cells assessed as inhibition of viral RNA replication at 10 uM after […] by RT-PCR analysis. In kind it is functional, Hepacivirus hominis.
The nature of series [3]: Cytotoxicity against human NNC2 cells assessed as decrease in GAPDH RNA level after 3 days by RT-PCR. Format: cell-based. The following applies: for CC50 at 72 h: NNC2 cells; for CC50: nnc2, 72 h. In outline: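 NNC #2 cells carrying full-genomic HCV RNA replicons were grown in high-glucose DMEM with 10% FBS and 1 mg/mL G418. Cells were seeded at 5 × 10⁴ cells/mL and cultured 24 h at 37 °C. Medium was then replaced with DMEM/10% FBS containing graded compound concentrations for 3 days. HCV RNA and GAPDH RNA were quantified by real-time RT-PCR. EC50 and CC50 are the concentrations lowering each RNA to 50% of control.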

The test system of series [4] is Hepatitis C virus. Nature of the series: Antiviral activity against HCV in human NNC2 cells assessed as inhibition of viral RNA replication after 3 days by RT-PCR analysis. The following applies: for pEC50: Hepatitis C virus, NNC2, 3 days, read-out: EC50; for EC50: nnc2.
Series [5] can be described thus: Selectivity index, CC50 for human NNC2 cells to IC50 for Hepatitis C virus. Format: functional.
The subject of series [6] is Hepatitis C virus. Nature of the series: Antiviral activity against HCV in human NNC2 cells assessed as inhibition of viral RNA replication at 10 uM after 3 days by RT-PCR analysis. The note with it: Hepacivirus hominis.

As usually defined, the inhibition is how much of the control response was suppressed. What is called CC50 is the concentration at which the toxic effect on the cells reaches its halfway point. As usually defined, the pEC50 is the EC50 on a negative log10 scale, so that one unit is a factor of ten.

Structures are written as SMILES. pEC50: −log10 of the molar value. Calls of active or inactive are those of the source. The calls are words filed in the database; no cut-off is given here. Where only a bound is given, the exact number is not on record here.

`CCCCn1c(=O)c2cc(C)ccc2c2ccccc21`: the cytotoxicity at 72 h, 10 µM in series [1] is 88.8%. In series [2], the inhibition at 10 µM stood at 87%.

For the compound `CCCCn1c(=O)c2ccccc2c2cc(CCc3ccccc3)ccc21`, the 50% cytotoxic concentration (CC50) at 72 h in series [3] was 24.1 µM. Besides, the negative logarithm of the EC50 (pEC50) in series [4] is 4.68.

As for `CCCCn1c(=O)c2ccccc2c2ccc3ccccc3c21`, the half-maximal cytotoxic concentration (CC50) at 72 h in series [3] was 24.3 µM. In addition, the pEC50 in series [4] is 4.71.

`CCCCn1c(=O)c2c3ccccc3ccc2c2ccccc21`: the CC50 at 72 h in series [3] is > 40 µM. For the same compound, the pEC50 in series [4] was 4.52.

Regarding `CCCCn1c(=O)c2ccccc2c2cc3ccccc3cc21`, the “Selectivity Index” value in series [5] was found to be 1.97. Moreover, in series [3], the CC50 at 72 h is 6.3 µM. For the same compound, the pEC50 in series [4] was 5.49.

In the case of `CCCCn1c(=O)c2cccc(C)c2c2ccccc21`, the cytotoxicity at 72 h, 10 µM in series [1] is 94.9%. For the same compound, in series [6], the inhibition result was “inactive”.

On to `CC1(C)CCC(C)(C)c2cc3c(cc21)c1ccccc1c(=O)n3CC1CCCCC1`, for which, in series [3], the 50% cytotoxic concentration (CC50) result is “Not Active”. The EC50 entry in series [4] is reported as “Not Active”.

For `CCCCn1c(=O)c2ccccc2c2cc(CC)ccc21`, in series [3], the CC50 at 72 h stood at 40.5 µM. For the same compound, the negative logarithm of the EC50 (pEC50) in series [4] is 4.46.

With `CCCCn1c(=O)c2ccccc2c2cc3c(cc21)C(C)(C)CCC3(C)C`, the CC50 at 72 h in series [3] is 27.3 µM. For the same compound, the negative-log EC50 (pEC50) in series [4] is 4.73.

With `CCCCn1c(=O)c2ccccc2c2ccc(C)cc21`, in series [1], the cytotoxicity at 72 h, 10 µM stood at 70.7%. The inhibition entry in series [6] was “inactive”.

Consider `CCCCn1c(=O)c2ccccc2c2c(C)cccc21`, for which the cytotoxicity at 72 h, 10 µM in series [1] is 85.2%. Moreover, in series [6], the inhibition entry is “inactive”.

`CCCCn1c(=O)c2ccccc2c2cc(C)ccc21`: in series [1], the cytotoxicity at 72 h, 10 µM was found to be 98.5%. The inhibition at 10 µM in series [2] was 42%. Moreover, the CC50 at 72 h in series [3] stood at 38.4 µM. For the same compound, the pEC50 in series [4] is 4.45.

On to `CCCCn1c(=O)c2ccccc2c2ccccc21`, for which the “inhibition (INH)” value in series [1] is on record as “Not Active”. In addition, the inhibition entry in series [6] was “inactive”. The CC50 at 72 h in series [3] stood at 58.3 µM. The pEC50 in series [4] was < 4.23.

As for `CCCCCCn1c(=O)c2ccccc2c2cc(C(O)(C(F)(F)F)C(F)(F)F)ccc21`, in series [3], the CC50 at 72 h worked out at 12.2 µM. Also, the negative-log EC50 (pEC50) in series [4] was 5.32.

With `CCCCCCCCCn1c(=O)c2ccccc2c2cc(C(O)(C(F)(F)F)C(F)(F)F)ccc21`, the CC50 at 72 h in series [3] is 10.2 µM. For the same compound, the negative-log EC50 (pEC50) in series [4] is 5.08.

On to `CCCCn1c(=O)c2ccccc2c2cc(C(F)(F)F)ccc21`, for which the CC50 at 72 h in series [3] is > 50 µM. In addition, in series [4], the negative logarithm of the EC50 (pEC50) was < 4.30.

On to `CCCCn1c(=O)c2cc3c(cc2c2ccccc21)C(C)(C)CCC3(C)C`, for which the 50% cytotoxic concentration (CC50) result in series [3] is “Not Active”. In series [4], the EC50 entry was “Not Active”.

With `CCCCn1c(=O)c2ccc(C)cc2c2ccccc21`, in series [1], the “inhibition (INH)” value is reported as “Not Active”. In series [6], the inhibition entry was “inactive”.

In the case of `CCCCn1c(=O)c2ccccc2c2c3ccccc3ccc21`, in series [3], the CC50 at 72 h is 44.5 µM. The pEC50 in series [4] was 4.54.

For the compound `CCCCn1c(=O)c2ccccc2c2cc(C(O)(C(F)(F)F)C(F)(F)F)ccc21`, the half-maximal cytotoxic concentration (CC50) at 72 h in series [3] was found to be 12.5 µM. In addition, the pEC50 in series [4] was 5.43.

For `CCCCn1c(=O)c2ccc3ccccc3c2c2ccccc21`, the CC50 at 72 h in series [3] was 31.4 µM. Besides, the negative-log EC50 (pEC50) in series [4] is < 4.50.

Consider `O=c1c2ccccc2c2cc(C(O)(C(F)(F)F)C(F)(F)F)ccc2n1CC1CCCCC1`, for which the 50% cytotoxic concentration (CC50) at 72 h in series [3] is 14.4 µM. Also, the negative logarithm of the EC50 (pEC50) in series [4] was 5.17.

Consider `CCCCn1c(=O)c2ccccc2c2cc(F)ccc21`, for which the CC50 at 72 h in series [3] was > 50 µM. Further, the pEC50 in series [4] is < 4.30.

On to `CCCCn1c(=O)c2ccccc2c2cc(C(C)=O)ccc21`, for which the CC50 at 72 h in series [3] is 27.3 µM. Further, in series [4], the pEC50 was 4.73.

On to `CCCCn1c(=O)c2cc3ccccc3cc2c2ccccc21`, for which, in series [5], the “Selectivity Index” value is reported as >3.64. Further, the CC50 at 72 h in series [3] is > 40 µM. Also, the pEC50 in series [4] was 4.96.

Regarding `CCn1c(=O)c2ccccc2c2cc(C(O)(C(F)(F)F)C(F)(F)F)ccc21`, the 50% cytotoxic concentration (CC50) at 72 h in series [3] was > 40 µM. Besides, the pEC50 in series [4] is 4.85.

For `O=c1c2ccccc2c2cc(C(O)(C(F)(F)F)C(F)(F)F)ccc2n1CC(F)(F)F`, the CC50 at 72 h in series [3] amounted to 30.3 µM. For the same compound, the pEC50 in series [4] was 4.61.

Turning to `CC1(C)CCC(C)(C)c2cc3c(cc21)c1ccccc1c(=O)n3Cc1ccccc1`, the CC50 at 72 h in series [3] came to 31.8 µM. In addition, the pEC50 in series [4] was 4.67.

As for `CCCCn1c(=O)c2ccccc2c2cc(C(C)C)ccc21`, the CC50 at 72 h in series [3] worked out at 29.7 µM. Also, the negative-log EC50 (pEC50) in series [4] is 4.79.

Turning to `CCCCn1c(=O)c2ccccc2c2cc(O)ccc21`, the cytotoxic concentration (CC50) at 72 h in series [3] amounted to 43.7 µM. For the same compound, the pEC50 in series [4] was 4.42.

With `CCCCn1c(=O)c2ccccc2c2cc(C(C)(C)C)ccc21`, the cytotoxic concentration (CC50) at 72 h in series [3] turned out to be 24.9 µM. The pEC50 in series [4] was 4.97.

For `CC1(C)CCC(C)(C)c2cc3c(cc21)[nH]c(=O)c1ccccc13`, in series [3], the half-maximal cytotoxic concentration (CC50) entry is “Not Active”. For the same compound, the EC50 entry in series [4] is “Not Active”.

Take `CCCCn1c(=O)c2ccccc2c2cc(CO)ccc21`: the CC50 at 72 h in series [3] was > 50 µM. In addition, the pEC50 in series [4] was 4.67.

On to `CCCCn1c(=O)c2ccccc2c2cc(C(C)O)ccc21` (stereo not given), for which the half-maximal cytotoxic concentration (CC50) at 72 h in series [3] amounted to 51.4 µM. Further, the pEC50 in series [4] was 4.66.

Take `CCCCn1c(=O)c2c(C)cccc2c2ccccc21`: the “inhibition (INH)” value in series [1] was “Not Active”. Moreover, in series [6], the inhibition result was “inactive”.

With `CCCCn1c(=O)c2ccccc2c2cccc(C)c21`, in series [1], the “inhibition (INH)” value was “Not Active”. Besides, in series [6], the inhibition result is “inactive”.

Consider `O=c1c2ccccc2c2cc(C(O)(C(F)(F)F)C(F)(F)F)ccc2n1Cc1ccccc1`, for which the 50% cytotoxic concentration (CC50) at 72 h in series [3] worked out at 18.2 µM. Also, the pEC50 in series [4] is 5.11.

(Values after ChEMBL document CHEMBL1156166, “Structural development studies of anti-hepatitis C virus agents with a phenanthridinone skeleton” (Bioorg Med Chem, 2010).)
